Active and inactive are the calls of the source. Non-standard residues stand in square brackets, D forms with d. Residues, ends and D or L forms follow the SMILES beside them. *: point of attachment. Propanoyl(3-cHex) = O=C(CCC1CCCCC1)*; Dab = NCC[C@H](N)C(=O)O
Legend:
Mus musculus [1] = test: Suppression of restrain stress-induced plasma prolactin level in C57BL/6J mouse assessed as prolactin level at 20 nmol administered intranasally followed by exposure to restraint stress for 40 mins by ELISA (reference value: 2.04 +/-0.95 ng/ml); type: functional; conditions: route nas
Mus musculus [2] = test: Effect on total distance travelled in ddY mouse at 200 nmol administered intranasally and measured after 45 mins by open field test; type: functional; conditions: route nas
How it was run: (§1)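 Open field (40 × 40 × 50 cm) with video tracking at 45 min and 24 h after i.n. dosing (200 nmol); total distance, cumulative grooming time, and inner ratio (% time in central 20 × 20 cm zone) scored. N = 8, mean ± SD; two-way repeated measures ANOVA, Tukey–Kramer.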

Mus musculus [3] = test: Induction of anxiety-like behaviour in ddY mouse assessed as decrease in inner ratio at 200 nmol administered intranasally and measured after 45 mins by open field test; type: functional; conditions: route nas; how it was run: as §1
Mus musculus [4] = test: Suppression of appetite in ddY mouse assessed as decrease in food consumption at 200 nmol administered intranasally as single dose on day 0 and measured on day 1; type: functional, organism-based; conditions: route nas, time 1.0 day
How it was run: (§2)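 Single i.n. dose (200 nmol) or saline vehicle given on day 0; mice housed individually, with body weight, food and water consumed recorded daily. N = 8 per group, mean ± SD; two-way repeated measures ANOVA followed by Tukey–Kramer test.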

Mus musculus [5] = test: Suppression of appetite in ddY mouse assessed as decrease in daily food intake at 200 nmol administered intranasally on day 0 to 2 and measured on days 1 to 3; type: functional, organism-based; conditions: route nas, time 3.0 day
How it was run: (§3)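 Daily i.n. dosing (200 nmol) or saline vehicle on days 0–2 in individually housed mice; body weight (relative to day 0), daily food intake and water intake recorded daily. N = 8, mean ± SD; two-way repeated measures ANOVA with Tukey–Kramer test.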

Mus musculus [6] = test: Induction of anxiety-like behaviour in ddY mouse assessed as decrease in inner ratio at 200 nmol administered intranasally and measured after 24 hrs by open field test; type: functional; conditions: route nas; how it was run: as §1
Mus musculus [7] = test: Effect on water intake in ddY mouse at 200 nmol administered intranasally as single dose on day 0 and measured for 3 days; type: functional; conditions: route nas, time 3.0 day; how it was run: as §2
Mus musculus [8] = test: Induction of stress related behaviour in ddY mouse assessed as increase in cumulative grooming time at 200 nmol administered intranasally and measured after 3 hrs by open field test; type: functional; conditions: route nas
Mus musculus [9] = test: Effect on total distance travelled in ddY mouse at 200 nmol administered intranasally and measured after 3 hrs by open field test; type: functional; conditions: route nas
Mus musculus [10] = test: Induction of stress related behaviour in ddY mouse assessed as increase in cumulative grooming time at 200 nmol administered intranasally and measured after 24 hrs by open field test; type: functional; conditions: route nas; how it was run: as §1
Mus musculus [11] = test: Suppression of restrain stress-induced plasma prolactin level in C57BL/6J mouse at 200 nmol administered intranasally followed by exposure to restraint stress for 40 mins by ELISA; type: functional, organism-based; conditions: route nas
Mus musculus [12] = test: Suppression of appetite in ddY mouse assessed as decrease in body weight gain at 200 nmol administered intranasally as single dose on day 0; type: functional, organism-based; conditions: route nas; how it was run: as §2
Mus musculus [13] = test: Increase in water intake in ddY mouse at 200 nmol administered intranasally on days 0 to 2 and measured on days 4 to 5; type: functional; conditions: route nas, time 4-5 day; how it was run: as §3
Mus musculus [14] = test: Induction of stress related behaviour in ddY mouse assessed as increase in cumulative grooming time at 200 nmol administered intranasally and measured after 45 mins by open field test; type: functional; conditions: route nas; how it was run: as §1
Mus musculus [15] = test: Suppression of appetite in ddY mouse assessed as body weight at 200 nmol administered intranasally on days 0 to 2 and measured for 3 days relative to day 0; type: functional; conditions: route nas, time 3 day; how it was run: as §3
Mus musculus [16] = test: Suppression of plasma prolactin level in C57BL/6J mouse assessed as prolactin level at 20 nmol administered intranasally by ELISA (reference value: 0.45 +/-0.14 ng/ml); type: functional; conditions: route nas
Mus musculus [17] = test: Suppression of restrain stress-induced plasma prolactin level in C57BL/6J mouse at 20 nmol administered intranasally and 50 mins later exposure to restraint stress for 40 mins by ELISA; type: functional, organism-based; conditions: route nas, time 90.0 min
Mus musculus [18] = test: Induction of anxiety-like behaviour in ddY mouse assessed as decrease in inner ratio at 200 nmol administered intranasally and measured after 3 hrs by open field test; type: functional; conditions: route nas

CC(C)C[C@H](NC(=O)CCC1CCCCC1)C(=O)N[C@@H](CC(C)C)C(=O)N[C@@H](CCN)C(=O)N1CCC[C@H]1C(=O)N[C@@H](CCCNC(=N)N)C(=O)N[C@@H](CC(N)=O)C(N)=O ({Propanoyl(3-cHex)}-LL[Dab]PRN-NH2)
inactive: Activity (Mus musculus [2]) | Activity (Mus musculus [6]) | Activity (Mus musculus [7]) | Activity (Mus musculus [8]) | Activity (Mus musculus [9]) | Activity (Mus musculus [10]) | inhibition (Mus musculus [17]) | Activity (Mus musculus [18])
<100%: Activity (Mus musculus [15])
active: Activity (Mus musculus [3]) | inhibition (Mus musculus [4]) | inhibition (Mus musculus [5]) | inhibition (Mus musculus [11]) | inhibition (Mus musculus [12]) | Activity (Mus musculus [13]) | Activity (Mus musculus [14])
0.49 ng/mL: Activity (Mus musculus [1])
<0.15 ng/mL: Activity (Mus musculus [16])

— ChEMBL document CHEMBL5344459, “Suppressive Effects of Neuromedin U Receptor 2-Selective Peptide Agonists on Appetite and Prolactin Secretion in Mice” (2024)
